The source of these data is article PMC5069309 (Clinical Pharmacokinetics, 2016).

One may read the CL/F as the apparent clearance, not corrected for the fraction that reaches the circulation. What is called Vd/F is the apparent distribution volume after extravascular dosing.

Where two headings read alike, the source gives them in different places.

The conditions of series [1]: cited from earlier work.
The format of series [2] is in vivo. To be noted: human, plasma, sc. An outline of the steps: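 Type 1 diabetic subjects dosed sc once daily for 4 weeks, from 0.6 mg/day rising 0.6 mg weekly to 0.6, 1.2 or 1.8 mg. Plasma taken pre-dose and 2–60 h after the final steady-state dose; sandwich ELISA with N- and C-terminal monoclonals, LLOQ 30 pmol/L. Non-compartmental: trapezoidal AUC, observed Cmax/tmax, CL/F = dose/AUC0–24 h, Vz/F = (CL/F)/λz.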

For the compound `CCCCCCCCCCCCCCCC(=O)N[C@@H](CCC(=O)NCCCC[C@H](NC(=O)[C@H](C)NC(=O)[C@H](C)NC(=O)[C@H](CCC(N)=O)NC(=O)CNC(=O)[C@H](CCC(=O)O)NC(=O)[C@H](CC(C)C)NC(=O)[C@H](Cc1ccc(O)cc1)NC(=O)[C@H](CO)NC(=O)[C@H](CO)NC(=O)[C@@H](NC(=O)[C@H](CC(=O)O)NC(=O)[C@H](CO)NC(=O)[C@@H](NC(=O)[C@H](Cc1ccccc1)NC(=O)[C@@H](NC(=O)CNC(=O)[C@H](CCC(=O)O)NC(=O)[C@H](C)NC(=O)[C@@H](N)Cc1cnc[nH]1)[C@@H](C)O)[C@@H](C)O)C(C)C)C(=O)N[C@@H](CCC(=O)O)C(=O)N[C@@H](Cc1ccccc1)C(=O)N[C@H](C(=O)N[C@@H](C)C(=O)N[C@@H](Cc1c[nH]c2ccccc12)C(=O)N[C@@H](CC(C)C)C(=O)N[C@H](C(=O)N[C@@H](CCCNC(=N)N)C(=O)NCC(=O)N[C@@H](CCCNC(=N)N)C(=O)NCC(=O)O)C(C)C)[C@@H](C)CC)C(=O)O` [Liraglutide, liraglutide], the “V z/F” value in series [1] (healthy volunteers and subjects with T2D, previous studies) was 11 to 17 L. Besides, in series [1] (studies with healthy volunteers and subjects with T2D), the CL/F is reported as 1.2 L/h. Besides, the Vd/F in series [2] came out at 27.4 L; in series [2] (0.6 mg), 27 L; in series [2] (1.2 mg), 26 L; in series [2] (1.8 mg) it was 29.3 L.
